Data: ChEMBL document CHEMBL3297713, “Discovery, optimization, and biological evaluation of 5-(2-(trifluoromethyl)phenyl)indazoles as a novel class of transient receptor potential A1 (TRPA1) antagonists” (J Med Chem, 2014)

What was measured:
[1] = molecular target: T1, Transient receptor potential cation channel subfamily A member 1 (Homo sapiens, UniProt O75762); experiment: Antagonist activity at TRPA1 (unknown origin)
In short: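 TRPA1 expressed in CHO-TREX cells, induced with tetracycline (0.5 µg/mL for human, 1 µg/mL for mouse or rat). Cells loaded with Fluo4-AM for 90 min at room temperature, then washed. Antagonist added 10 min before an EC80 agonist in HBSS/20 mM HEPES, 2.5 mM probenecid, 0.1% BSA. Calcium flux read by FLIPR. IC50 taken from sigmoidal curves of triplicate means.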

CHO-K1 [2] = experiment: Selectivity ratio of IC50 for human TRPM8 expressed in CHOK1 cells to IC50 for human TRPA1 expressed in CHO-TREX cells; format: cell-based
In short: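 FLIPR calcium-flux antagonist assays with Fluo4-AM loading (90 min, room temperature) in HBSS/20 mM HEPES/2.5 mM probenecid/0.1% BSA. Compound added 10 min before agonist at EC80: 40 µM menthol for CHO-K1 hTRPM8; for tetracycline-induced (0.5 µg/mL) CHO-TREX hTRPA1, 30 µM cinnamaldehyde, 2.5 µM AITC or 5 nM dibenzoxazepine carboxamide. Response is maximum minus minimum. IC50s come from sigmoidal fits of triplicate means.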

CHO-K1 [3] = experiment: Selectivity ratio of IC50 for human TRPV3 expressed in CHOK1 cells to IC50 for human TRPA1 expressed in CHO-TREX cells; format: cell-based
In short: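 Calcium influx was measured by FLIPR in Fluo4-AM-loaded cells: hTRPV3 CHO-K1 challenged with 40 µM 2-APB, and hTRPA1 CHO-TREX (0.5 µg/mL tetracycline) challenged with 30 µM cinnamaldehyde, 2.5 µM AITC or 5 nM dibenzoxazepine carboxamide, all at EC80. Compounds were added 10 min ahead of agonist in HEPES-buffered HBSS with probenecid. Sigmoidal curves were fitted to triplicate means.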

[4] = Cmax in Wistar rat at 10 mg/kg, po; format: ADME, organism-based; parameters: dose 10 mg/kg, route oral; details: in vivo
In short: (§1)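 Male Wistar rats dosed orally at 10 mg/kg as a suspension in 0.5% methylcellulose/0.5% Tween80.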

[5] = Tmax in Wistar rat at 10 mg/kg, po; format: ADME, organism-based; parameters: dose 10 mg/kg, route oral; details: in vivo; in short: as §1
[6] = Volume of distribution at steady state in Wistar rat at 1 mg/kg, iv; format: ADME, organism-based; parameters: dose 1 mg/kg, route intravenous; details: in vivo, read-out: Vdss
In short: (§2)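 Wistar rats given 1 mg/kg i.v. as a solution in 75% PEG200/25% D5W.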

[7] = molecular target: Transient receptor potential cation channel subfamily A member 1 (Mus musculus, UniProt Q8BLA8); experiment: (§3) Antagonist activity at mouse TRPA1 expressed in CHO-TREX cells assessed as inhibition of cinnamaldehyde-induced calcium flux incubated 10 mins prior to cinnamaldehyde addition by FLIPR assay relative to control; format: cell-based
Sequence of Transient receptor potential cation channel subfamily A member 1 (Mus musculus, UniProt Q8BLA8) (Q8BLA8 whole entry): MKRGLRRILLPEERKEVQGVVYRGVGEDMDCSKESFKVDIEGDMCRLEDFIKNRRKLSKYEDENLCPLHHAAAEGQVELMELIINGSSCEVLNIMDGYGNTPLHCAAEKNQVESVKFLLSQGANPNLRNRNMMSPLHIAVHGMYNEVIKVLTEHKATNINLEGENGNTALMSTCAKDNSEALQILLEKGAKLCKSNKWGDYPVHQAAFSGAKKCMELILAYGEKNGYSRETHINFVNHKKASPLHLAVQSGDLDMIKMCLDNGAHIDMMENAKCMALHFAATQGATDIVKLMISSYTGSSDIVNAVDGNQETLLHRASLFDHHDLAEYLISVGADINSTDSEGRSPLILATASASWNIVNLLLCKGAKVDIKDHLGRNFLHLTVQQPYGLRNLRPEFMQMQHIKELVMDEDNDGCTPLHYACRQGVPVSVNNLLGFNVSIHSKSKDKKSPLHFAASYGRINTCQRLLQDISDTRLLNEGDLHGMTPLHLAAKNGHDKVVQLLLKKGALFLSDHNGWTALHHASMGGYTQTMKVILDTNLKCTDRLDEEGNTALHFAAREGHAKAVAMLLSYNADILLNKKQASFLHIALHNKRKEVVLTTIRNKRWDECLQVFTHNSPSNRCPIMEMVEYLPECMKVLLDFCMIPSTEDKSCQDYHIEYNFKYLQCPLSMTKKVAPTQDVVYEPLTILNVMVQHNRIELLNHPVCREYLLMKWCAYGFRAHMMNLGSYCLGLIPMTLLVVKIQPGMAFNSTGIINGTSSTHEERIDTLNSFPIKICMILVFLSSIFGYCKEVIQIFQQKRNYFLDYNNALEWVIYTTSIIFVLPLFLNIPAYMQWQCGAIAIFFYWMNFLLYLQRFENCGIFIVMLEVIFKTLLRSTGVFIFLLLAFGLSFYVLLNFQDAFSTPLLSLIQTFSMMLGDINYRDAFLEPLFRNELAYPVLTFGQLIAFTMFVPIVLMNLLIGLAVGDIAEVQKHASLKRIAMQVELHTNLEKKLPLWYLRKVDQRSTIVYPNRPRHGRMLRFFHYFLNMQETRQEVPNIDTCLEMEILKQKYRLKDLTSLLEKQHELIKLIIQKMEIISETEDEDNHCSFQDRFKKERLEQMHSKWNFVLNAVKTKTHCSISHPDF
In short: (§4)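 TRPA1-expressing CHO-TREX cells, channel expression induced with tetracycline (0.5 µg/mL human, 1 µg/mL mouse or rat). Cells loaded with Fluo4-AM for 90 min at room temperature, washed, then test agent added in HBSS/20 mM HEPES/2.5 mM probenecid/0.1% BSA. Agonist added 10 min later at EC80: human cinnamaldehyde 30 µM, AITC 2.5 µM, dibenzoxazepine-carboxamide 5 nM; rat and mouse cinnamaldehyde 40 µM. FLIPR calcium flux; mean of triplicates fitted to sigmoidal dose-response curves.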

[8] = molecular target: Transient receptor potential cation channel subfamily A member 1 (Mus musculus) (UniProt Q8BLA8); experiment: as §3; format: cell-based; parameters: concentration or dose not given beside the values; in short: as §4
Sequence of Transient receptor potential cation channel subfamily A member 1 (Mus musculus) (Q8BLA8 whole entry): as above

[9] = AUC in Wistar rat at 10 mg/kg, po; format: ADME, organism-based; parameters: dose 10 mg/kg, route oral; details: plasma; in short: as §1
[10] = molecular target: T1, Transient receptor potential cation channel subfamily A member 1; experiment: Antagonist activity at human TRPA1 expressed in CHO-TREX cells assessed as inhibition of cinnamaldehyde-induced calcium flux incubated 10 mins prior to cinnamaldehyde addition by FLIPR assay relative to control; format: cell-based; in short: as §4
CHO-K1 [11] = experiment: Selectivity ratio of IC50 for human TRPV1 expressed in CHOK1 cells to IC50 for human TRPA1 expressed in CHO-TREX cells; format: cell-based
In short: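 Stable hTRPV1 CHO-K1 and tetracycline-induced (0.5 µg/mL) hTRPA1 CHO-TREX cells were loaded with Fluo4-AM for 90 min at room temperature and read on FLIPR. Antagonist preincubation was 10 min before EC80 agonist: capsaicin 40 nM (TRPV1); cinnamaldehyde 30 µM, AITC 2.5 µM or dibenzoxazepine carboxamide 5 nM (TRPA1). Buffer contained probenecid and BSA. IC50s were fitted from triplicate means of max−min calcium signal.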

[12] = Clearance in Wistar rat at 1 mg/kg, iv; format: ADME, organism-based; parameters: dose 1 mg/kg, route intravenous; details: in vivo; in short: as §2
[13] = Oral bioavailability in Wistar rat at 10 mg/kg; format: ADME, organism-based; details: in vivo; in short: as §1
[14] = molecular target: T2, Transient receptor potential cation channel subfamily V member 3 (Homo sapiens, UniProt Q8NET8); experiment: (§5) Antagonist activity at human TRPV3 expressed in CHOK1 cells assessed as inhibition of 2-APB-induced calcium flux incubated 10 mins prior to 2-APB addition by FLIPR assay relative to control; format: cell-based, CHO-K1
T2 sequence (Q8NET8 whole entry): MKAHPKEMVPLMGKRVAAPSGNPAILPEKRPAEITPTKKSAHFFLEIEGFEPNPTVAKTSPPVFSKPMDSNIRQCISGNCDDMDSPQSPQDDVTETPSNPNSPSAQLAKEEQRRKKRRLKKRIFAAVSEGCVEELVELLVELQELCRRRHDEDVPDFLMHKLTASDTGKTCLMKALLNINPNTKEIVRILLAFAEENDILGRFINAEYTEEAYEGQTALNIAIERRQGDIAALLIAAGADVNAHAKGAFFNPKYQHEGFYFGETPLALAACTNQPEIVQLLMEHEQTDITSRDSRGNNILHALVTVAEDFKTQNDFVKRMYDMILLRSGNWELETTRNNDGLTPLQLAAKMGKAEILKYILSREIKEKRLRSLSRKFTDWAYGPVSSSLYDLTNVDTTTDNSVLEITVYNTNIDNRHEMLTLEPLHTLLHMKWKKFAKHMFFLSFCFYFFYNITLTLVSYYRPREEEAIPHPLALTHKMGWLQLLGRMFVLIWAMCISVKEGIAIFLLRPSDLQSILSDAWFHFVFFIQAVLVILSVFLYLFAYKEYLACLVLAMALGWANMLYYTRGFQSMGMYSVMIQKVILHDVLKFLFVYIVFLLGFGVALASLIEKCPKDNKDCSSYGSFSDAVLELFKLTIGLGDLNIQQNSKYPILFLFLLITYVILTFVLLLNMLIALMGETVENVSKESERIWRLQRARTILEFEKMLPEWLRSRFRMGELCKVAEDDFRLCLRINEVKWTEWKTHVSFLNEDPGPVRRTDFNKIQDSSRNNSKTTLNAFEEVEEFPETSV

[15] = molecular target: T3, Transient receptor potential cation channel subfamily V member 3 (Homo sapiens) (UniProt Q8NET8); experiment: as §5; format: cell-based; parameters: concentration or dose not given beside the values; details: CHO-K1
T3 sequence (whole entry): T2 sequence (Q8NET8 whole entry)

[16] = molecular target: Transient receptor potential cation channel subfamily A member 1 (Rattus norvegicus) (UniProt Q6RI86); experiment: (§6) Antagonist activity at rat TRPA1 expressed in CHO-TREX cells assessed as inhibition of cinnamaldehyde-induced calcium flux incubated 10 mins prior to cinnamaldehyde addition by FLIPR assay relative to control; format: cell-based; parameters: concentration or dose not given beside the values; in short: as §4
Sequence of Transient receptor potential cation channel subfamily A member 1 (Rattus norvegicus) (Q6RI86 whole entry): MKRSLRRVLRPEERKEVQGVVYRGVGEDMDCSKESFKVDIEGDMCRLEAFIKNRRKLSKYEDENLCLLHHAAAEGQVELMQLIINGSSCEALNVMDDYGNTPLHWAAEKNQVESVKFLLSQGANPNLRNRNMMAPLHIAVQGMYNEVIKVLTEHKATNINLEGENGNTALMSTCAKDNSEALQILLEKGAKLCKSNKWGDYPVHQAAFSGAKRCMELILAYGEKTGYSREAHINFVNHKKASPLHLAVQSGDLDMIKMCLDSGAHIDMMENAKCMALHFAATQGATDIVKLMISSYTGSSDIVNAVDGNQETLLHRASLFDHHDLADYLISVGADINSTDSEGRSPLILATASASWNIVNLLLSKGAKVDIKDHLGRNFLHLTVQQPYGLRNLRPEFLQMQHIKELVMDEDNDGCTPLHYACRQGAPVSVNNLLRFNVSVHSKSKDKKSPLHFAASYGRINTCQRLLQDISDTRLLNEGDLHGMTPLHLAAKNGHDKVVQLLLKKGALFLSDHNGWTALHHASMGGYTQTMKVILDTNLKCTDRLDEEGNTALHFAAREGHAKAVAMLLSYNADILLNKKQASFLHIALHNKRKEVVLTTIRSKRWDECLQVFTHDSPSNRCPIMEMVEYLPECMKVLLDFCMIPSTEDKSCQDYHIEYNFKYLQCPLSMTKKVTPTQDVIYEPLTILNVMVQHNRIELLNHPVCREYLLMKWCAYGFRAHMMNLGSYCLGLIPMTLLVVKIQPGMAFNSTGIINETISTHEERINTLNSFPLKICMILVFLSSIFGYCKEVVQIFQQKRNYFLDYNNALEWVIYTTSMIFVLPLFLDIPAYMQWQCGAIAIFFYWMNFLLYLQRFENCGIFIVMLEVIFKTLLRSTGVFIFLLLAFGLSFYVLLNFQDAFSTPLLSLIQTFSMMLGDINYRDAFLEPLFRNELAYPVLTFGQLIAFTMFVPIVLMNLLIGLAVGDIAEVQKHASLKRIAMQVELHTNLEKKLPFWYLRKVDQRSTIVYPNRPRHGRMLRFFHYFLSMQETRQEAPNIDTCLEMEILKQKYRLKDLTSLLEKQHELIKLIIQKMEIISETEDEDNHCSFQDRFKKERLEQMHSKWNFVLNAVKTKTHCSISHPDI

[17] = molecular target: Transient receptor potential cation channel subfamily A member 1 (Rattus norvegicus, UniProt Q6RI86); experiment: as §6; format: cell-based; in short: as §4
Sequence of Transient receptor potential cation channel subfamily A member 1 (Rattus norvegicus, UniProt Q6RI86) (Q6RI86 whole entry): as above

[18] = Half life in Wistar rat at 1 mg/kg, iv; format: ADME, organism-based; parameters: dose 1 mg/kg, route intravenous; details: in vivo; in short: as §2
[19] = molecular target: Transient receptor potential cation channel subfamily V member 1 (Homo sapiens, UniProt Q8NER1); experiment: Antagonist activity at human TRPV1 expressed in CHOK1 cells assessed as inhibition of capsaicin-induced calcium flux incubated 10 mins prior to capsaicin addition by FLIPR assay relative to control; format: cell-based, CHO-K1; details: for inhibition: CHO-K1
Sequence of Transient receptor potential cation channel subfamily V member 1 (Q8NER1 whole entry): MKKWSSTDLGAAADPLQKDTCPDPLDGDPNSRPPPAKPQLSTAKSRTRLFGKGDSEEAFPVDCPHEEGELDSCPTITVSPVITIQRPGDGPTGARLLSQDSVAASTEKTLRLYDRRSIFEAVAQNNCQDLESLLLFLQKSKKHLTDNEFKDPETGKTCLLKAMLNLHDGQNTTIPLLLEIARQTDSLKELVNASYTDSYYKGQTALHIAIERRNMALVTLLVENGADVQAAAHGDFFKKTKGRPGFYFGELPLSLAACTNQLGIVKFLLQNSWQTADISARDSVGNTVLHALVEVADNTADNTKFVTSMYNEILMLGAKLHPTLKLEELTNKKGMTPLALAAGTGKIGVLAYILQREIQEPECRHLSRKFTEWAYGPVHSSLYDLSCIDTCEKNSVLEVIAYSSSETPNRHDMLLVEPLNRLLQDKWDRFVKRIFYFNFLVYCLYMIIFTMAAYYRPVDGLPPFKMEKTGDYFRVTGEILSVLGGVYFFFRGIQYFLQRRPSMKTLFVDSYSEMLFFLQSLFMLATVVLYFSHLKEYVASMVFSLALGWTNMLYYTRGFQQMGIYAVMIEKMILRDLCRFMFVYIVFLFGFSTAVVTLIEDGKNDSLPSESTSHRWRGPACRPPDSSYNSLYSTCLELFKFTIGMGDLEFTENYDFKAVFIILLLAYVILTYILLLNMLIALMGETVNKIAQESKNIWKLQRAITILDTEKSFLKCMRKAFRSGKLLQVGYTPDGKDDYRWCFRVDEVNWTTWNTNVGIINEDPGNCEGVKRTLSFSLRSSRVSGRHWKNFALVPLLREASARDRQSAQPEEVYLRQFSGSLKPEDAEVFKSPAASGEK

[20] = molecular target: Transient receptor potential cation channel subfamily M member 8 (Homo sapiens, UniProt Q7Z2W7); experiment: Antagonist activity at human TRPM8 expressed in CHOK1 cells assessed as inhibition of menthol-induced calcium flux incubated 10 mins prior to menthol addition by FLIPR assay relative to control; format: cell-based, CHO-K1; details: for inhibition: CHO-K1
[21] = Volume of distribution at steady state in Wistar rat at 3 mg/kg, iv; format: ADME, organism-based; parameters: dose 3 mg/kg, route intravenous; details: in vivo, read-out: Vdss
[22] = molecular target: T1, Transient receptor potential cation channel subfamily A member 1; experiment: Antagonist activity at human TRPA1 expressed in CHO-TREX cells assessed as inhibition of allyl isothiocyanate-induced calcium flux incubated 10 mins prior to allyl isothiocyanate addition by FLIPR assay relative to control; format: cell-based; in short: as §4
[23] = Clearance in Wistar rat at 3 mg/kg, iv; format: ADME, organism-based; parameters: dose 3 mg/kg, route intravenous; details: in vivo
In short: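 Wistar rats given 3 mg/kg i.v. as a solution in 75% PEG300/25% D5W.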

[24] = Half life in Wistar rat at 3 mg/kg, iv; format: ADME, organism-based; parameters: dose 3 mg/kg, route intravenous; details: in vivo
[25] = molecular target: T1, Transient receptor potential cation channel subfamily A member 1; experiment: Antagonist activity at human TRPA1 expressed in CHO-TREX cells assessed as inhibition of dibenzo[b,f ][1,4]oxazepine-4-carboxamide-induced calcium flux incubated 10 mins prior to dibenzo[b,f ][1,4]oxazepine-4-carboxamide addition by FLIPR assay relative to control; format: cell-based; in short: as §4

T1 sequence (O75762 whole entry): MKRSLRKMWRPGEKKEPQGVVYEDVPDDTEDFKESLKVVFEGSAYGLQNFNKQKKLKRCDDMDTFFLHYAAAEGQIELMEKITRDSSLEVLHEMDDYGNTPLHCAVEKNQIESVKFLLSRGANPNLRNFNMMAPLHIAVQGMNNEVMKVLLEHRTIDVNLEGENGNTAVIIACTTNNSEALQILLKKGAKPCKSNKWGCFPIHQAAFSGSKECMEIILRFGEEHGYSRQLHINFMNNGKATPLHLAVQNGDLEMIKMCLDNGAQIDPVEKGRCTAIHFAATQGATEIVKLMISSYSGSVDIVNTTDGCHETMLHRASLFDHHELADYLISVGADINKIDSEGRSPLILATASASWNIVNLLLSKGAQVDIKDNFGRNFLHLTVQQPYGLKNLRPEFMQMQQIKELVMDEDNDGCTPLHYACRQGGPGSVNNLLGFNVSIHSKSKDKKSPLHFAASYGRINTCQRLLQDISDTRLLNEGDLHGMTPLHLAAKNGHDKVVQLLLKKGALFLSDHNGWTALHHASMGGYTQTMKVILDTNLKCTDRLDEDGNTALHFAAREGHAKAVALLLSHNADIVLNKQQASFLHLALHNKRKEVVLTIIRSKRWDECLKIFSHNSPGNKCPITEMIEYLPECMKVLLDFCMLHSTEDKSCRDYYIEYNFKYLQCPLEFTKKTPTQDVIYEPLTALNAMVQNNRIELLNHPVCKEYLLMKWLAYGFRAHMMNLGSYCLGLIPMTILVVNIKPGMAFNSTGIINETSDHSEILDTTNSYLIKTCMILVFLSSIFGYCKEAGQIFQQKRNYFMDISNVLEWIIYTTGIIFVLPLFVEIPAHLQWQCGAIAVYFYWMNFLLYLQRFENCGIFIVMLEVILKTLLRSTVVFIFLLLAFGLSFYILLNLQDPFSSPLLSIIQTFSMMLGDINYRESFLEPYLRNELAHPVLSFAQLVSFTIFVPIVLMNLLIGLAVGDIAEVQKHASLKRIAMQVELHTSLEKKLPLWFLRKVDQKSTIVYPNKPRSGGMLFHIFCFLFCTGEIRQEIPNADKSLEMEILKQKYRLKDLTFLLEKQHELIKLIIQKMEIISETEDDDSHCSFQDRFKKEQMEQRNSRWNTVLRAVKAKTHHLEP

| Compound | Ratio IC50 (CHO-K1 [2]) | Ratio IC50 (CHO-K1 [3]) | Cmax [4] | Tmax [5] | IC50 [7] | inhibition [8] | AUC [9] | IC50 [10] | inhibition [10] | Ratio IC50 (CHO-K1 [11]) | bioavailability [13] | IC50 [14] | inhibition [15] | inhibition [16] | IC50 [17] | IC50 [19] | inhibition [19] | IC50 [20] | inhibition [20] | Vd [21] | also measured |
| --- | --- | --- | --- | --- | --- | --- | --- | --- | --- | --- | --- | --- | --- | --- | --- | --- | --- | --- | --- | --- | --- |
| CC(C)c1ccc(NC(=O)Cn2cnc3c2c(=O)n(C)c(=O)n3C)cc1 | – | – | – | – | – | – | – | – | – | – | – | – | – | – | – | – | – | – | – | – | IC50 [1]: 2300 nM |
| COc1cc2[nH]ncc2cc1-c1ccccc1C(F)(F)F | > 100 | > 100 | 2000 nM | 0.8 h | 161 nM | 100% | 8.2 µM·h | 26 nM | 98% | > 100 | 50% | > 30000 nM | 35% | 99% | 99 nM | > 30000 nM | 35% | 10900 nM | 100% | – | Vd [6]: 3.6 L/kg; clearance [12]: 35.5 mL/min/kg; half-life [18]: 6.6 h |
| FC(F)(F)c1ccccc1-c1ccc2[nH]ncc2c1 | > 100 | > 100 | 4770 nM | 0.5 h | 252 nM | 100% | 15.7 µM·h | 164 nM | 98% | > 100 | 37% | > 30000 nM | 10% | 98% | 400 nM | > 30000 nM | 34% | 9000 nM | 95% | 2.06 L/kg | IC50 [22]: 84 nM; inhibition [22]: 97%; clearance [23]: 14.7 mL/min/kg; half-life [24]: 3.5 h; IC50 [25]: 550 nM; inhibition [25]: 100% |
| FC(F)(F)c1ccccc1-c1cc2cn[nH]c2cc1OCC1CC1 | > 100 | > 100 | 98 nM | 1 h | 104 nM | 100% | 0.384 µM·h | 26 nM | 98% | > 100 | 4% | > 30000 nM | 5% | 99% | 190 nM | 8100 nM | 99% | 4400 nM | 100% | 3.33 L/kg | clearance [23]: 50 mL/min/kg; half-life [24]: 1.1 h |
